Measured values reported in PMC5730044 (International journal of medical microbiology : IJMM, 2014).
≈ marks a conversion by molar mass, not a printed value.

How the values were obtained:
S. pneumoniae [1] = assay: Biofilm inhibition assay; format: cell-based; settings: range among all tested strains
S. pneumoniae DSM20566 [2] = assay: Biofilm inhibition assay; format: cell-based; settings: DSM20566, TSB, 24 h
S. pneumoniae D39 [3] = assay: Broth microdilution assay; format: cell-based; settings: Streptococcus pneumoniae, D39, 18 h, read-out: 90% minimal inhibitory concentration
S. pneumoniae DSM20566 [4] = assay: Minimal bactericidal concentration; format: cell-based; settings: viability reduced by ≥99.9%
S. pneumoniae DSM14378 [5] = assay: Broth microdilution assay; format: cell-based; settings: Streptococcus pneumoniae, DSM14378, 18 h, read-out: 90% minimal inhibitory concentration
S. pneumoniae CF6937 [6] = assay: Minimal bactericidal concentration; format: cell-based; settings: viability reduced by ≥99.9%
S. pneumoniae PN8828 [7] = assay: Broth microdilution assay; format: cell-based; settings: Streptococcus pneumoniae, PN8828, 18 h, read-out: 90% minimal inhibitory concentration
S. pneumoniae CF6937 [8] = assay: Broth microdilution assay; format: cell-based; settings: Streptococcus pneumoniae, CF6937, 18 h, read-out: 90% minimal inhibitory concentration
A549 cells = assay: Cytotoxicity on confluent A549 cell monolayers; format: cell-based, human; settings: 12.50 μM, A549, 72 h
Method in brief: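 Three-day-old confluent A549 monolayers were exposed to two-fold serial compound dilutions in duplicate for 72 h at 37°C, 5% CO₂. Cells were washed, fixed and crystal violet-stained, and dye was eluted in citrate/HCl/ethanol buffer for OD550. Viability is relative to six untreated controls. CC50 comes from mean dose-response curves of at least three assays. Morphology at 12.5 µM was checked by phase-contrast microscopy.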

S. pneumoniae CF8919 [9] = assay: Broth microdilution assay; format: cell-based; settings: Streptococcus pneumoniae, CF8919, 18 h, read-out: 90% minimal inhibitory concentration
S. pneumoniae BC7326 [10] = assay: Biofilm inhibition assay; format: cell-based; settings: BC7326, TSB, 24 h
[11] = system: S. pneumoniae PN8828 adherence to A549 cells; assay: Adherence inhibition assay on A549 cells; format: cell-based; settings: Streptococcus pneumoniae, A549, 1.5 h, read-out: concentration giving 50% reduction in adherence levels (AIC50)
[12] = system: pneumococcal NA of strain DSM20566; assay: Lectin-based hemagglutination; format: cell-based, S. pneumoniae; settings: minimal NA inhibitory concentration
S. pneumoniae DSM14378 [13] = assay: Biofilm inhibition assay; format: cell-based; settings: DSM14378, TSB, 24 h
S. pneumoniae CF8919 [14] = assay: Biofilm inhibition assay; format: cell-based; settings: CF8919, TSB, 24 h
[15] = system: pneumococcal NA of strain D39; assay: Lectin-based hemagglutination; format: cell-based, S. pneumoniae
S. pneumoniae BC7326 [16] = assay: Broth microdilution assay; format: cell-based; settings: Streptococcus pneumoniae, BC7326, 18 h, read-out: 90% minimal inhibitory concentration
[17] = target: recombinant NanA of DSM20566 (Streptococcus pneumoniae, UniProt P62575); format: biochemical, S. pneumoniae; settings: for mechanism of inhibition: rNanA, Lineweaver-Burk / SigmaPlot analysis
Chain of recombinant NanA of DSM20566 (P62575 116-1035 limits assumed): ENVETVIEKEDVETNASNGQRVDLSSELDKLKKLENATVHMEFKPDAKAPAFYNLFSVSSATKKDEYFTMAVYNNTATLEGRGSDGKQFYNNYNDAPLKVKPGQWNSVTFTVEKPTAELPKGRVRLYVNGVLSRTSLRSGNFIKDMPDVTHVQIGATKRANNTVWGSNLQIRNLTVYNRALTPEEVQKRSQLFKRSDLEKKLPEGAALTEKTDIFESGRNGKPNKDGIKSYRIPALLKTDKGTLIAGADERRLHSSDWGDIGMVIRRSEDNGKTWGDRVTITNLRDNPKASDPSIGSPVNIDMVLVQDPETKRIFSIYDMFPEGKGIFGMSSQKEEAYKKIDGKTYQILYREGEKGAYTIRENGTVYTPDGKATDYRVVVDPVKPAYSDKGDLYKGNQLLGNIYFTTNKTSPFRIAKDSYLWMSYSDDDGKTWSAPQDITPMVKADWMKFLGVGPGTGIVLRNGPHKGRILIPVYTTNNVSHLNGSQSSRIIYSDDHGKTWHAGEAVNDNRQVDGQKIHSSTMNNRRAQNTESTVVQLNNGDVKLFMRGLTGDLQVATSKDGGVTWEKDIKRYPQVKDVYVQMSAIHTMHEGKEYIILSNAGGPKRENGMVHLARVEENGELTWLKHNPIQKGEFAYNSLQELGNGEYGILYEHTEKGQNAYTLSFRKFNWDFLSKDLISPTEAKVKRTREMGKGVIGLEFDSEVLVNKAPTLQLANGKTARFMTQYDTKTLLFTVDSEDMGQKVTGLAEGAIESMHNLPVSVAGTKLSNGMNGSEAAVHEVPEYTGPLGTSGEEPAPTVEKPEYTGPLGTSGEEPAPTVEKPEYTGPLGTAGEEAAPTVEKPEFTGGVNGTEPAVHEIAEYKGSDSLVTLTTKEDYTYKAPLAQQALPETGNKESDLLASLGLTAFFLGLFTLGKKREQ

S. pneumoniae BC7326 [18] = assay: Minimal bactericidal concentration; format: cell-based; settings: viability reduced by ≥99.9%
human erythrocytes = assay: Erythrocyte hemolysis assay; format: cell-based; settings: observed in HA assay with D39 protein
[19] = Erythrocyte hemolysis assay; format: cell-based, human; settings: human, erythrocytes
[20] = system: pneumococcal NA of strain CJ9400; assay: Lectin-based hemagglutination; format: cell-based, S. pneumoniae; settings: minimal NA inhibitory concentration
S. pneumoniae D39 [21] = assay: Minimal bactericidal concentration; format: cell-based; settings: viability reduced by ≥99.9%
S. pneumoniae D39 [22] = assay: Biofilm inhibition assay; format: cell-based; settings: D39, TSB, 24 h
S. pneumoniae CF6937 [23] = assay: Biofilm inhibition assay; format: cell-based; settings: CF6937, TSB, 24 h
S. pneumoniae DSM20566 [24] = assay: Broth microdilution assay; format: cell-based; settings: Streptococcus pneumoniae, DSM20566, 18 h, read-out: 90% minimal inhibitory concentration
[25] = system: S. pneumoniae DSM20566 adherence to A549 cells; assay: Adherence inhibition assay on A549 cells; format: cell-based; settings: Streptococcus pneumoniae, DSM20566, A549, 1.5 h, read-out: concentration giving 50% reduction in adherence levels (AIC50)
[26] = system: pneumococcal adherence to pulmonary epithelial A549 cells
S. pneumoniae BC57 [27] = assay: Biofilm inhibition assay; format: cell-based; settings: BC57, TSB, 24 h
S. pneumoniae BC57 [28] = assay: Broth microdilution assay; format: cell-based; settings: Streptococcus pneumoniae, BC57, 18 h, read-out: 90% minimal inhibitory concentration
S. pneumoniae CJ9400 [29] = assay: Broth microdilution assay; format: cell-based; settings: Streptococcus pneumoniae, CJ9400, 18 h, read-out: 90% minimal inhibitory concentration
S. pneumoniae PN8828 [30] = assay: Biofilm inhibition assay; format: cell-based; settings: PN8828, TSB, 24 h
S. pneumoniae DSM14378 [31] = assay: Minimal bactericidal concentration; format: cell-based; settings: viability reduced by ≥99.9%
S. pneumoniae [32] = assay: Bactericidal activity, studied pneumococci; format: cell-based
S. pneumoniae [33] = assay: Broth microdilution assay; format: cell-based; settings: Streptococcus pneumoniae, read-out: MIC90 values
Method in brief: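 Pneumococci were pre-grown in BHI with gentle shaking at 37°C for 4–5 h (mid-exponential), adjusted to McFarland 0.5 (1.5 × 10^8 cfu/mL) and diluted 50× in BHI. 50 µL bacteria plus 100 µL of two-fold compound dilutions (top 50 or 200 µM) in BHI were run in duplicate, overnight at 37°C, 5% CO₂. OD620 at 18 h minus 0 h was taken relative to no-compound growth control; MIC90 is 90% turbidity reduction.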

S. pneumoniae CJ9400 [34] = assay: Minimal bactericidal concentration; format: cell-based; settings: viability reduced by ≥99.9%
S. pneumoniae CJ9400 [35] = assay: Biofilm inhibition assay; format: cell-based; settings: CJ9400, TSB, 24 h
pneumococcal NA = pneumococcal NA (Streptococcus pneumoniae, UniProt P62575); settings: ref Gut et al., 2011; cited from earlier work
Chain of pneumococcal NA (P62575 54-1006): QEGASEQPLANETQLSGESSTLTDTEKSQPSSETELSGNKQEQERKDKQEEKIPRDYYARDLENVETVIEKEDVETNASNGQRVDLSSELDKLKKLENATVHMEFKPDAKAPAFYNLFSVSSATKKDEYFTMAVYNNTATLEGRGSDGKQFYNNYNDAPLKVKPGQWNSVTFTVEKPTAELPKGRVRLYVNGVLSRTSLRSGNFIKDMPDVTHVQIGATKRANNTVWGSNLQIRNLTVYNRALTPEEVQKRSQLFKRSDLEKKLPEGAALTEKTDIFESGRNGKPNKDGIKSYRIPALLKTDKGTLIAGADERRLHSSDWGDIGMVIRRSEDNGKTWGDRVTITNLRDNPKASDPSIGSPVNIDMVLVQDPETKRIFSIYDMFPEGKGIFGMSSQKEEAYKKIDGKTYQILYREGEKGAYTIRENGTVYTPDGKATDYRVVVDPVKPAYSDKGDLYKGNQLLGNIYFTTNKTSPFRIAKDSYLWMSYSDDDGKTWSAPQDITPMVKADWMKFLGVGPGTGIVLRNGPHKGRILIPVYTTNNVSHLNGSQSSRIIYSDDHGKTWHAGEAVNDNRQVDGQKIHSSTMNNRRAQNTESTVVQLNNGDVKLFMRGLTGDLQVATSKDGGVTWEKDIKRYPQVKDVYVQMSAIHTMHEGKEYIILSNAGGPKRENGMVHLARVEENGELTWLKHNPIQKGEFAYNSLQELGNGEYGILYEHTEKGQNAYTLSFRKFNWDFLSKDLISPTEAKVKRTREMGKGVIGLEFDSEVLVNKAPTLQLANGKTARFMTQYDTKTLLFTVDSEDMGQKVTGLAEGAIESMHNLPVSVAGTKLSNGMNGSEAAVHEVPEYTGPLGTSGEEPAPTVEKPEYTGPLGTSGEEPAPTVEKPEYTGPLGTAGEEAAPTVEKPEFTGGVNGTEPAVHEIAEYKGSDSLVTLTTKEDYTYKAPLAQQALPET

viral NAs = settings: ref Collins et al., 2008; cited from earlier work

Row | SMILES | 90% minimal biofilm inhibitory concentration (S. pneumoniae DSM20566 [2]) | Bactericidal concentration (S. pneumoniae DSM20566 [4]) | Bactericidal concentration (S. pneumoniae CF6937 [6]) | 90% minimal biofilm inhibitory concentration (S. pneumoniae BC7326 [10]) | Inhibitory concentration (HA assay) [12] | 90% minimal biofilm inhibitory concentration (S. pneumoniae DSM14378 [13]) | 90% minimal biofilm inhibitory concentration (S. pneumoniae CF8919 [14]) | mechanism of inhibition [17] | Bactericidal concentration (S. pneumoniae BC7326 [18]) | Inhibitory concentration (HA assay) [20] | Bactericidal concentration (S. pneumoniae D39 [21]) | 90% minimal biofilm inhibitory concentration (S. pneumoniae D39 [22]) | 90% minimal biofilm inhibitory concentration (S. pneumoniae CF6937 [23]) | 90% minimal biofilm inhibitory concentration (S. pneumoniae BC57 [27]) | 90% minimal biofilm inhibitory concentration (S. pneumoniae PN8828 [30]) | Bactericidal concentration (S. pneumoniae DSM14378 [31]) | Bactericidal concentration (S. pneumoniae CJ9400 [34]) | 90% minimal biofilm inhibitory concentration (S. pneumoniae CJ9400 [35]) | also measured
1 | COc1cc2oc(-c3ccc(O)cc3O)c(CC=C(C)C)c(=O)c2c(O)c1/C=C/C(C)C [artocarpin] | 2.88 ± 0.07 µM | 3.13 ± 0.00 µM | 3.44 ± 1.53 µM | 2.02 ± 0.62 µM | 7.7 ± 4.0 µM | 2.37 ± 0.67 µM | 1.15 ± 0.34 µM | mixed-type inhibition | 3.32 ± 1.94 µM | 2.6 ± 1.1 µM | 2.50 ± 0.77 µM | 2.22 ± 0.76 µM | 2.73 ± 0.27 µM | 2.35 ± 0.68 µM | 1.40 ± 0.07 µM | 4.69 ± 1.98 µM | 2.74 ± 0.68 µM | 2.97 ± 0.13 µM | mean MBIC90 values (S. pneumoniae [1]): 1.15 to 2.97 µM; MIC (S. pneumoniae D39 [3]): 1.29 ± 0.31 µM (≈ 0.563 µg/mL); MIC (S. pneumoniae DSM14378 [5]): 5.75 ± 0.13 µM (≈ 2.51 µg/mL); MIC (S. pneumoniae PN8828 [7]): 0.99 ± 0.48 µM (≈ 0.432 µg/mL); MIC (S. pneumoniae CF6937 [8]): 3.39 ± 2.1 µM (≈ 1.48 µg/mL); cytotoxic effect (in words) (A549 cells): no cytotoxic effect; MIC (S. pneumoniae CF8919 [9]): 1.45 ± 0.01 µM (≈ 0.633 µg/mL); IC50 [11]: 4100 nM; activity in HA assay (in words) ([15]; reference strain D39): no activity; MIC (S. pneumoniae BC7326 [16]): 1.12 ± 0.37 µM (≈ 0.489 µg/mL); concentration at which erythrocytes were lysed (human erythrocytes): b The erythrocytes were lysed in the presence of artocarpin at concentrations higher than 10 µM.; hemolysis at 3 h, 31.6 µM [19]: 20%; MIC (S. pneumoniae DSM20566 [24]): 5.58 ± 0.97 µM (≈ 2.44 µg/mL); IC50 [25]: 7500 nM; effect on A549 cell viability under adherence assay conditions (in words) [26]: did not affect cell viability; MIC (S. pneumoniae BC57 [28]): 1.45 ± 0.04 µM (≈ 0.633 µg/mL); MIC (S. pneumoniae CJ9400 [29]): 3.45 ± 2.05 µM (≈ 1.51 µg/mL); factor of reduction of viability of pneumococci (S. pneumoniae [32]; within 18 h): > 1000; MIC90 (S. pneumoniae [33]): 0.99 to 5.75 µM (≈ 0.432 to 2.51 µg/mL)
2 | CCC(CC)O[C@@H]1C=C(C(=O)O)C[C@H](N)[C@H]1NC(C)=O [oseltamivir, Oseltamivir carboxylate] | > 50 µM | > 50 µM | > 50 µM | > 50 µM | 2.1 ± 1.3 µM | > 50 µM | > 50 µM | competitively inhibited | > 50 µM | 0.3 ± 0.0 µM | > 50 µM | > 50 µM | > 50 µM | > 50 µM | > 50 µM | > 50 µM | > 50 µM | > 50 µM | inhibitory potency to pneumococcal NA (in words) (pneumococcal NA): medium; Inhibitory concentration (HA assay) ([15]; minimal NA inhibitory concentration, strain D39): 10.0 ± 0.0 µM; factor by which inhibitory activity on bacterial NAs is lower than on viral NAs ([17]; compared to viral NAs Ki of 0.32 nM): 1000; Ki ([17]; rNanA of DSM20566, MUNANA substrate): 230 nM; effect on adhesion of pneumococci to A549 cells (in words) ([26]; DSM20566 and PN8828): did not reduce pneumococcal adherence; concentration up to which no inhibitory or bactericidal activity was exhibited (S. pneumoniae [32]; maximum tested concentration): > 50 µM; Ki (viral NAs): 0.32 nM
